The record followed here is ChEMBL document CHEMBL1133650, “Gold(III) complexes as potential antitumor agents: solution chemistry and cytotoxic properties of some selected gold(III) compounds” (J Med Chem, 2000).

The nature of test [1]: Ratio of cytotoxic activity against resistant cell line to that of sensitive cell line. It counts as functional.
The test system of test [2] is A2780. The experiment in a line: cytotoxic activity toward A2780 ovarian human cell line sensitive (S) to cisplatin in experiment 3. Format: functional, cell-based. The gist of the method:
(§1)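 Cisplatin-sensitive parental A2780/S human ovarian carcinoma cells, grown in RPMI 1640 with FBS at 37 °C under 5% CO2 and subcultured twice weekly. Exponentially growing cells were treated for 72 h, and growth inhibition was measured by sulforhodamine B assay in RPMI 1640 + 5% FBS. IC50 is the mean ± SE of ≥3 determinations, or the mean of two.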

Test [3] concerns A2780. The experiment in a line: cytotoxic activity toward A2780 ovarian human cell line resistant (R) to cisplatin in experiment 3. Format: functional, cell-based. The gist of the method: (§2)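 A2780/R human ovarian carcinoma cells, made cisplatin-resistant by repeated weekly 1-h exposure of the parental line to 50 μM cisplatin, kept in RPMI 1640 with FBS at 37 °C and 5% CO2. Exponentially growing cells were exposed to compound for 72 h, and growth was read by SRB assay in RPMI 1640 + 5% FBS. IC50 is the mean ± SE of at least three determinations, or the mean of two.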

Test [4] concerns A2780. The experiment in a line: cytotoxic activity toward A2780 ovarian human cell line sensitive (S) to cisplatin in experiment 1. Format: functional, cell-based. The method, boiled down: as §1
The test system of test [5] is A2780. The experiment in a line: cytotoxic activity toward A2780 ovarian human cell line resistant (R) to cisplatin in experiment 2. It counts as functional, cell-based.
The subject of test [6] is A2780. The experiment in a line: cytotoxic activity toward A2780 ovarian human cell line sensitive (S) to cisplatin in experiment 2. Format: functional, cell-based.
Test [7] relates to A2780. The experiment in a line: cytotoxic activity toward A2780 ovarian human cell line resistant (R) to cisplatin in experiment 5. Format: functional, cell-based. The gist of the method: as §2
Test [8] deals with A2780. The experiment in a line: cytotoxic activity toward A2780 ovarian human cell line sensitive (S) to cisplatin in experiment 5. It counts as functional, cell-based. The method, boiled down: as §1
Test [9] deals with A2780. The experiment in a line: cytotoxic activity toward A2780 ovarian human cell line resistant (R) to cisplatin in experiment 8. It counts as functional, cell-based. The gist of the method: as §2
Another test relates to L1210. The experiment in a line: Cytotoxicity measured against L1210 cell line. Format: functional, cell-based, Mus musculus.
The test system of test [10] is A2780. The experiment in a line: cytotoxic activity toward A2780 ovarian human cell line sensitive (S) to cisplatin in experiment 8. Format: functional, cell-based. The method, boiled down: as §1
Test [11] has as its system A2780. The experiment in a line: cytotoxic activity toward A2780 ovarian human cell line sensitive (S) to cisplatin. It counts as functional, cell-based. The gist of the method:
as §1

pIC50: −log10 of the molar value. A value given as a limit tells only on which side of the number the result lay.

Consider `c1cnc2c(c1)ccc1cccnc12` [PHENANTHROLINE], for which the Ratio in test [1] was found to be 0.75. The pIC50 with A2780 [2] (Homo sapiens, A2780) is 5.44; in the test with A2780 [3] (Homo sapiens, A2780), 5.56.

In the case of `c1ccc(-c2cccc(-c3ccccn3)n2)nc1` [TERPYRIDINE], the negative-log IC50 (pIC50) in the test on A2780 [4] (Homo sapiens, A2780) was 6.90; in the test on A2780 [5] (Homo sapiens, A2780), 6.44. Moreover, the Ratio in test [1] is given as 2.88.

For AU(TERPY) [listing 1 of 2 here], the pIC50 in the test with A2780 [4] (a2780) is 6.70; in the test with A2780 [3] (a2780) it was 6.43.

Take AU(TERPY) [listing 2 of 2 here]: the Ratio in test [1] was found to be 1.23.

For the compound AUCL3(EN2) [listing 1 of 2 here], the pIC50 was 5.08 in the test with A2780 [2] (a2780) and 4.77 with A2780 [3] (a2780).

Consider AUCL3(EN2) [listing 2 of 2 here], for which the Ratio in test [1] came out at 2.03.

AUCL(DIEN) [listing 1 of 2 here]: the pIC50 was 5.09 with A2780 [6] and 4.73 in the test on A2780 [3] (a2780).

For the compound AUCL(DIEN) [listing 2 of 2 here], the Ratio in test [1] came to 2.28.

With AUCYCLAM, the pIC50 in the test on A2780 [5] (a2780) is less than 3.92; with A2780 [6], 4.00.

On to AUPHEN [listing 1 of 2 here], for which the pIC50 with A2780 [7] is 5.46; in the test on A2780 [8] it was 5.42.

On to AUPHEN [listing 2 of 2 here], for which the Ratio in test [1] turned out to be 0.92.

As to CISPLATIN [listing 1 of 2 here], the pIC50 in the test with A2780 [9] is 4.85; in the test on L1210, 5.64; in the test with A2780 [10] it was 5.91.

CISPLATIN [listing 2 of 2 here]: the Ratio in test [1] was determined as 11.6.

On to [AuCl4]-, for which the pIC50 in the test on A2780 [11] was 4.96.

The compound [Pt-(dien)Cl]Cl showed a negative logarithm of the IC50 (pIC50) in the test with L1210 of 3.57.

[Pt-(en2)]Cl2 gave a pIC50 in the test with L1210 of 2.77.
